A word on the inhibition: it is the drop in the measured response relative to a control, in per cent.

In all, about 300,000 compounds went through this assay and about 4,400 (1.5%) were called active. The sample as a whole holds a higher share of actives than the screen did. Unmarked numbers belong to inactive results.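 Rule for the calls: active = mean inhibition across valid replicates above about 55% (limit read from the data); inconclusive = mean below that limit but half or more replicates reach it; inactive = mean below it, under half of replicates reach it.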

The assay in a line: inhibitors of intracellular T. cruzi growth, primary screen, luminescence, NIH3T3 host cells (AID 1885).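 Note: signal also drops with host cell toxicity which is not excluded here; 0% = plate median of DMSO wells and 100% = zero luminescence signal; higher percent means less beta-gal luminescence so fewer parasites.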 As to conditions: T. cruzi beta-gal in NIH3T3, luminescence, 90 h; stronger effect = higher value; concentration not given here. In short, it runs like this:
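Assay system: NIH/3T3 host cells with β-galactosidase reporter T. cruzi; input: 5,000 host fibroblasts per well; compound: single 50 nL compound addition per well in DMSO; timing: ≥90 h infection period, 3 h prior cell attachment; measured by: GalScreen β-gal luminescence, detergent lysis, 60 min; evaluation: percent inhibition of parasite-derived β-gal signal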
`COc1ccc(NC(=O)CN(C)C(=O)c2ccc(NC3CC3)c([N+](=O)[O-])c2)cc1`: the inhibition is -6.67%.

As to `COc1ccccc1NC(=O)C(C)OC(=O)c1ccc(-n2cnnn2)cc1` (stereo unspecified), the inhibition was -5.21%.

`COc1ccccc1C(=O)NC(=O)COC(=O)C1CC1`: the inhibition was 5.64%.

Take `Cc1nc(N=C(N)N)nc2c(C)cccc12`: the inhibition was 56.5% (active).

With `CCC(C)N(C(=O)Cn1nc(C)c([N+](=O)[O-])c1C)C1CCS(=O)(=O)C1` (stereo unspecified), the inhibition was -2.7%.

With `COc1ccccc1CCNC(=O)C1CCN(C(=O)/C=C/c2ccccc2)CC1`, the inhibition is -2.7%.

Take `CSc1ccccc1NC(=O)C(C)N1C(=O)c2ccccc2S1(=O)=O` (stereo unspecified): the inhibition is -1.05%.

Consider `COc1cc2ccccc2cc1C(=O)Nc1ccncc1`, for which the inhibition was 6.55%.

For the molecule `O=C(CN1CCN(C/C=C/c2ccccc2)CC1)Nc1ccc(F)cc1F`, the inhibition is 32.3%.

For the molecule `O=C(COc1cccc2ccccc12)Nc1cc(S(=O)(=O)N2CCOCC2)ccc1N1CCOCC1`, the inhibition is 2.7%.

In the case of `O=C(Nc1ccccc1Cl)Nc1cccc2cccnc12`, the inhibition is 3.14%.

`S=C(Nc1ccc(Br)cc1)NC1CCN(Cc2ccccc2)CC1`: the inhibition is 42%.

For `CCOc1cnc(C(=O)NNC(=O)c2ccccc2Br)o1`, the inhibition is -24%.

In the case of `CCN1C(=O)[C@@H]2[C@@H](c3ccc(-c4ccc(OC)cc4)c(OC)c3)N3CCC[C@@]3(C(=O)OC)[C@@H]2C1=O`, the inhibition is -10.1%.

Regarding `COc1cccc(N=c2oc3c(C)ncc(CO)c3cc2C(N)=O)c1`, the inhibition is 13.3%.

On to `O=C(Nc1nc2ccc([N+](=O)[O-])cc2s1)c1ccc(S(=O)(=O)N2CCCc3ccccc32)cc1`, for which the inhibition is 73.8% (active).

As for `COc1c(C(=O)N2CCCC2)ccc2ccccc12`, the inhibition was -11.3%.

`COc1ccc(NC(=O)c2cc(-c3ccc(C)o3)nc3ccccc23)cc1`: the inhibition was 14.8%.

Consider `CN1CCN(c2ccc(S(=O)(=O)N3CCOCC3)cc2NC(=O)CCc2ccccc2)CC1`, for which the inhibition is 54.9% (active).

`O=C(NCc1ccccc1)C1=C[C@H](C2CC2)C[C@H](OCc2ccc(CO)cc2)O1`: the inhibition was 15%.

In the case of `COc1ccc(CNC(=O)CCCn2nc(C)c([N+](=O)[O-])c2C)cc1`, the inhibition is -2.92%.

As to `CC(=O)NCCC(=O)Nc1nc(-c2ccc3c(c2)OCCO3)cs1`, the inhibition was -11.7%.

Consider `CCOc1ccc2nc(N(CCN(C)C)C(=O)c3ccc4ccccc4c3)sc2c1`, for which the inhibition was 26.5%.

`COc1ccc(C(=O)NCC(c2ccco2)N2CCc3ccccc32)cc1OC` (stereo unspecified): the inhibition was 5.94%.

Regarding `O=C(C1=C[C@H](C2CC2)C[C@H](OCc2ccc(CO)cc2)O1)N1CCN(Cc2ccccc2)CC1`, the inhibition is 59.7% (active).

For `CC(=O)c1ccc(S(=O)(=O)NCc2nnnn2-c2ccccc2)cc1`, the inhibition was -4.22%.

The record behind these values is PubChem BioAssay AID1885 (Broad Institute, 2009).
